Columns and labels:
[1] = target: Sodium-dependent dopamine transporter (Rattus norvegicus, UniProt P23977); assay: Displacement of [3H]WIN35428 from DAT in Sprague-Dawley rat striatum membranes incubated for 120 mins by microbeta scintillation counting method; assay type: cell membranes, Membrane
[2] = target: Sodium-dependent serotonin transporter (Rattus norvegicus, UniProt P31652); assay: Displacement of [3H]citalopram from SERT in Sprague-Dawley rat midbrain membranes incubated for 60 mins by microbeta scintillation counting method; assay type: cell membranes, Membrane
Sodium-dependent serotonin transporter, sequence (P31652 whole entry): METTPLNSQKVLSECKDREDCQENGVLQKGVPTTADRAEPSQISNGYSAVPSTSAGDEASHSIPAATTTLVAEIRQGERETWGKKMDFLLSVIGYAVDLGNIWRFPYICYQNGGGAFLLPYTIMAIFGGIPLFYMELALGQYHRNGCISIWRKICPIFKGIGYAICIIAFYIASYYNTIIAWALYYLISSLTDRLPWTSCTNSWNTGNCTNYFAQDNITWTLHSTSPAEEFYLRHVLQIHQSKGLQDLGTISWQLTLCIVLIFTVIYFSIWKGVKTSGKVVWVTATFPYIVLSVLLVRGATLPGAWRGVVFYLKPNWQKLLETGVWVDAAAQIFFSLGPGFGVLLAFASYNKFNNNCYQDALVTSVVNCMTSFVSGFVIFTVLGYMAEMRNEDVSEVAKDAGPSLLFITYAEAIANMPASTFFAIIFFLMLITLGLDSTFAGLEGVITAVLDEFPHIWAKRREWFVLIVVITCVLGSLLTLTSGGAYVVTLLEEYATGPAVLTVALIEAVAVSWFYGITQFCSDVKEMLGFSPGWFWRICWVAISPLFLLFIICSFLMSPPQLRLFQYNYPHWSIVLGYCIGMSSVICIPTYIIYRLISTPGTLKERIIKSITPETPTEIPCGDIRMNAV

[3] = target: Sigma non-opioid intracellular receptor 1 (Cavia porcellus, UniProt Q60492); assay: Displacement of [3H]-(+)-pentazocine from Sigma1 receptor in guinea pig cortex membranes incubated for 120 mins by microbeta scintillation counting method; assay type: cell membranes
Sigma non-opioid intracellular receptor 1, sequence (Q60492 whole entry): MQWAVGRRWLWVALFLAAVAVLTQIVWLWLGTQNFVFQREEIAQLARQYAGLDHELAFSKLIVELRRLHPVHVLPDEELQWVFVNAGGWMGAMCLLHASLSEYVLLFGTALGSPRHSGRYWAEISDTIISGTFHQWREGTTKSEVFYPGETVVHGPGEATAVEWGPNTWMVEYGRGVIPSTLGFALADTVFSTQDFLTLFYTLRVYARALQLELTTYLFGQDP

[4] = species on record: Rattus norvegicus; assay: Selectivity ratio of Ki for displacement of [3H]citalopram from in SERT Sprague-Dawley rat midbrain membranes to Ki for displacement of [3H]WIN 35428 from DAT in Sprague-Dawley rat striatum membranes
[5] = Stability in mouse liver microsomes at 10 uM after 60 mins in presence of NADPH by LC-MS/MS analysis; assay type: ADME, Microsome; conditions: 1 h
[6] = target: Voltage-gated inwardly rectifying potassium channel KCNH2 (Homo sapiens, UniProt Q12809); assay: Inhibition of human ERG
Voltage-gated inwardly rectifying potassium channel KCNH2, sequence (Q12809 whole entry): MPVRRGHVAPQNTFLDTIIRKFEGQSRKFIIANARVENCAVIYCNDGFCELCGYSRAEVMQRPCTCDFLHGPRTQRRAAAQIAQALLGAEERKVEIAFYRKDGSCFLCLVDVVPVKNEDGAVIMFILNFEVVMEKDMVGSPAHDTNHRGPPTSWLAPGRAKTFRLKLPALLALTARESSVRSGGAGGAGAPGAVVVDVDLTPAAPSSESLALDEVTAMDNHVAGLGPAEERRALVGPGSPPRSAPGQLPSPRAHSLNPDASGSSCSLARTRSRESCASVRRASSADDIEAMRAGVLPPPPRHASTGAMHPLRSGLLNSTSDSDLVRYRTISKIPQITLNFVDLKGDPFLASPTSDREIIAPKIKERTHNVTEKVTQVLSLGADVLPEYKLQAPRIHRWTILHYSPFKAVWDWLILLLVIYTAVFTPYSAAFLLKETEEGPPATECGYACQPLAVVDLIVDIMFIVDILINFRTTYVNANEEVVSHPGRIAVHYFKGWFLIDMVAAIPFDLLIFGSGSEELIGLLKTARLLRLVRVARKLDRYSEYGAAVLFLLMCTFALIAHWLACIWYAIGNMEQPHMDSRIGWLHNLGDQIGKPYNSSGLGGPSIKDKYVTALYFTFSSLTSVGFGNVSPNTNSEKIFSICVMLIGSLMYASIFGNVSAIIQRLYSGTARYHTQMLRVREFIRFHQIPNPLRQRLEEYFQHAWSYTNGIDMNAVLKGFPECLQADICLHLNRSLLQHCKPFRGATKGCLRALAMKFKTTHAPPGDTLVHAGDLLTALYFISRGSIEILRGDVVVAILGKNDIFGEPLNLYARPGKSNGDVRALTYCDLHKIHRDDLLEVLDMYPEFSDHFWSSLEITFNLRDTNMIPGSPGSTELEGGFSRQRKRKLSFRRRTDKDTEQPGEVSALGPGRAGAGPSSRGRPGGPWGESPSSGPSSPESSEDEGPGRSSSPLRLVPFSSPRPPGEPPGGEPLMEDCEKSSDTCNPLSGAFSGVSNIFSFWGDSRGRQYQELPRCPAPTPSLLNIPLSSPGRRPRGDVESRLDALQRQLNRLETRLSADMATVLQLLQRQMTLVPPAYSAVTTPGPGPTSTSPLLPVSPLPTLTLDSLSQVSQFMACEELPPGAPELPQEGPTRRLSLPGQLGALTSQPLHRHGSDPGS

[7] = Selectivity ratio of IC50 for inhibition of human ERG to Ki for displacement of [3H]WIN 35428 from DAT in Sprague-Dawley rat striatum membranes
[8] = target: T1, Sodium-dependent dopamine transporter (Homo sapiens, UniProt Q01959); assay: Displacement of [3H]WIN35428 from DAT (unknown origin) transiently expressed in COS7 cells incubated for > 90 mins by beta scintillation counting method; assay type: cell-based, COS-7
T1 sequence (Q01959 whole entry): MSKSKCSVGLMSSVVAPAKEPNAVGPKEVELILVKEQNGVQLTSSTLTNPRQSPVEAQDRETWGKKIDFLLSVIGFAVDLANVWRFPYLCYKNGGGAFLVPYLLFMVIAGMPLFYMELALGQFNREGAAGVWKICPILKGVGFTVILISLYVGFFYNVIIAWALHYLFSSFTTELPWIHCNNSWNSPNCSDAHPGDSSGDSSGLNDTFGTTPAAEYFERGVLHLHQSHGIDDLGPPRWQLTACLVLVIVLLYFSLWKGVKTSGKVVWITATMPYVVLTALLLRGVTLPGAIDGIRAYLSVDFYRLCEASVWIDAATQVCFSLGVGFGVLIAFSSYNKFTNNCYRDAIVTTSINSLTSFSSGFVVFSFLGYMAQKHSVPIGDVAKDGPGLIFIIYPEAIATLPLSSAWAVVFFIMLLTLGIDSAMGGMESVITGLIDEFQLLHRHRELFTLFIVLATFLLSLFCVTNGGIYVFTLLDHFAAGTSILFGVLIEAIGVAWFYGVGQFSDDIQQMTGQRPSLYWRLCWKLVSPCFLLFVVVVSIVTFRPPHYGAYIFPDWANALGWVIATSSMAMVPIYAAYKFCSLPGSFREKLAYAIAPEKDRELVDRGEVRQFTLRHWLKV

[9] = Displacement of [3H]WIN35428 from DAT Y156F mutant (unknown origin) transiently expressed in COS7 cells incubated for > 90 mins by beta scintillation counting method; assay type: cell-based, Homo sapiens; conditions: cos-7
[10] = species on record: Homo sapiens; assay: Selectivity ratio of Ki for displacement of [3H]WIN35428 from DAT Y156F mutant (unknown origin) transiently expressed in COS7 cells to Ki for displacement of [3H]WIN35428 from DAT (unknown origin) transiently expressed in COS7 cells; assay type: cell-based
[11] = Stability in mouse liver microsomes assessed as parent compound remaining at 10 uM after 60 mins in presence of NADPH by LC-MS/MS analysis; assay type: ADME, Microsome; conditions: read-out: Stability
[12] = target: T1, Sodium-dependent dopamine transporter; assay: Inhibition of human DAT transiently expressed in COS7 cells assessed as reduction in [3H]-DA uptake measured after 5 mins by beta-scintillation counting method; assay type: cell-based, COS-7
[13] = Half life in rat liver microsomes at 10 uM in presence of NADPH generating system by LC-MS/MS analysis; assay type: ADME, Microsome
[14] = Effect on locomotor activity in mouse assessed as increase in total ambulations at 3 to 56 mg/kg, ip measured during 30 mins of 2 hrs test by open field test; assay type: ADME, organism-based; conditions: in vivo
Procedure, shortened: (§1)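 Mice acclimatized ~2 h, injected i.p. then placed immediately in open-field chambers with infrared beam arrays; beam breaks over 2 h converted to distance; maximum distance per 30 min reported; n=6 per group, each mouse used once; two-way ANOVA (Drug, Dose) with Tukey post-hoc versus vehicle.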

[15] = Half life in mouse liver microsomes at 10 uM in presence of NADPH by LC-MS/MS analysis; assay type: ADME, Microsome
[16] = Effect on locomotor activity in mouse assessed as increase in total ambulations at 1 to 10 mg/kg, ip measured during 30 mins of 2 hrs test by open field test; assay type: ADME, organism-based; conditions: in vivo; procedure, shortened: as §1
[17] = Half life in human liver microsomes at 10 uM after 60 mins in presence of NADPH by LC-MS/MS analysis; assay type: ADME, Microsome; conditions: for half-life at 10 µM: liver microsomes
[18] = Stability in human liver microsomes assessed as parent compound remaining at 10 uM after 60 mins in presence of NADPH by LC-MS/MS analysis; assay type: ADME, Microsome; conditions: read-out: Stability
[19] = Effect on locomotor activity in mouse assessed as increase in total ambulations at 1 to 30 mg/kg, ip measured during 30 mins of 2 hrs test by open field test; assay type: ADME, organism-based; conditions: in vivo; procedure, shortened: as §1
[20] = Drug metabolism in mouse liver microsomes assessed as 1-(2-((Bis(4-fluorophenyl)methyl)thio)ethyl)-3,5-cis-dimethylpiperazine metabolite formation by HPLC/MS analysis; assay type: ADME, Microsome
[21] = Effect on locomotor activity in mouse assessed as increase in total ambulations at 3 to 30 mg/kg, ip measured during 30 mins of 2 hrs test by open field test; assay type: ADME, organism-based; conditions: in vivo; procedure, shortened: as §1

Sodium-dependent dopamine transporter (Rattus norvegicus, UniProt P23977), sequence (P23977 whole entry): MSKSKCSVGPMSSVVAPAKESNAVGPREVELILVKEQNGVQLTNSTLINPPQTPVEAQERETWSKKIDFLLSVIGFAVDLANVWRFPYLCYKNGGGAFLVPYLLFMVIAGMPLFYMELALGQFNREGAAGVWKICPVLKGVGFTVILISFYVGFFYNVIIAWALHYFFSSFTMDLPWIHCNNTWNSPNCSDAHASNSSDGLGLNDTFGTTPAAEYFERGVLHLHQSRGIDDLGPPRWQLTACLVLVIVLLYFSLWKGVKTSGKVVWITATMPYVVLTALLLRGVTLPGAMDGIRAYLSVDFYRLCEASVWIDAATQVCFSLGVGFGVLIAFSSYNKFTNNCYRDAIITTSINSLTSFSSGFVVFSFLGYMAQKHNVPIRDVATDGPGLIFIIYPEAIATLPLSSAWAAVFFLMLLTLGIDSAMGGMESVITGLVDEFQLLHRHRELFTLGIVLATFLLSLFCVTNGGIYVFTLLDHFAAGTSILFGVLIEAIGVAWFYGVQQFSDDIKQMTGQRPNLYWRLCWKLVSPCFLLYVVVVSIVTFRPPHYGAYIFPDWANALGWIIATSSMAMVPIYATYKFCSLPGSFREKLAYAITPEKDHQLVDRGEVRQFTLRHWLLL

C[C@H](O)CN1CCN(CCSC(c2ccc(F)cc2)c2ccc(F)cc2)CC1
Ki [1]: 37.9 nM
Ki [2]: 3940 nM
Ki [3]: 2.58 nM
Ratio Ki [4]: 104

[O-][S+](CCCN1CCN(CCCc2ccccc2)CC1)C(c1ccc(F)cc1)c1ccc(F)cc1 (centres undefined)
Ki [1]: 40.3 nM
Ki [2]: 1100 nM
Ki [3]: 39.4 nM
Ratio Ki [4]: 27
Stability [5]: Unstable

CC(O)CN1CCC2(CCN(CC[S+]([O-])C(c3ccc(F)cc3)c3ccc(F)cc3)CC2)C1 (centres undefined)
Ki [3]: 65.1 nM
Ratio Ki [4]: 1.4

[O-][S+](CCN1CCN(C[C@@H](O)Cc2ccccc2)CC1)C(c1ccc(F)cc1)c1ccc(F)cc1 (some centres undefined)
Ki [1]: 1.34 nM
Ki [2]: 21300 nM
Ki [3]: 27.4 nM
Ratio Ki [4]: 15900
Stability [5]: Unstable

CCC(=O)N1CCN(CCSC(c2ccc(F)cc2)c2ccc(F)cc2)CC1
Ki [1]: 5080 nM
Ki [2]: 2490 nM
Ki [3]: 33.2 nM
Ratio Ki [4]: 0.5

C[C@@H]1CN(CCSC(c2ccc(F)cc2)c2ccc(F)cc2)C[C@H](C)N1CC(O)Cc1ccccc1 (some centres undefined)
Ki [3]: 15.2 nM
Ratio Ki [4]: 805

[O-][S+](CCN1CCN(C[C@H](O)Cc2ccccc2)CC1)C(c1ccc(F)cc1)c1ccc(F)cc1 (some centres undefined)
Ki [1]: 3.63 nM
Ki [2]: 18700 nM
Ki [3]: 331 nM
Ratio Ki [4]: 5150
Stability [5]: Unstable

C[C@@H](O)CN1CCN(CCSC(c2ccc(F)cc2)c2ccc(F)cc2)CC1
Ki [1]: 73.2 nM
Ki [2]: 2840 nM
Ki [3]: 3.03 nM
Ratio Ki [4]: 40

C[C@@H](O)CN1CCN(CC[S+]([O-])C(c2ccc(F)cc2)c2ccc(F)cc2)CC1 (some centres undefined)
Ki [1]: 782 nM
Ki [2]: 81500 nM
Ki [3]: 902 nM
Stability [5]: Stable

C[C@@H]1CN(CCSC(c2ccc(F)cc2)c2ccc(F)cc2)C[C@H](C)N1
Ki [1]: 92.3 nM
Ki [2]: 13100 nM
Ki [3]: 111 nM
Ratio Ki [4]: 141

C[C@@H]1CN(CC[S+]([O-])C(c2ccc(F)cc2)c2ccc(F)cc2)C[C@H](C)N1CC(O)Cc1ccccc1 (some centres undefined)
Ki [3]: 75.4 nM
Ratio Ki [4]: 379
IC50 [6]: 91.5 nM
Selectivity ratio [7]: 30
Ki [8]: 3.83 nM
Ki [9]: 19.1 nM
Ratio Ki [10]: 5.8
remaining at 1 h, 10 µM [11]: < 10%
Ki [12]: 11.1 nM

OC(Cc1ccc(C(F)(F)F)cc1)CN1CCN(CCSC(c2ccc(F)cc2)c2ccc(F)cc2)CC1 (centres undefined)
Ki [1]: 23.4 nM
Ki [2]: 4480 nM
Ki [3]: 187 nM
Ratio Ki [4]: 191

CC(O)CN1[C@H](C)CN(CC[S+]([O-])C(c2ccc(F)cc2)c2ccc(F)cc2)C[C@@H]1C (some centres undefined)
Ki [3]: 315 nM
Ratio Ki [4]: 78
IC50 [6]: 7300 nM
Ki [8]: 406 nM
Ki [9]: 3030 nM
Ratio Ki [10]: 7.5
remaining at 1 h, 10 µM [11]: 30 to 44%
Ki [12]: 552 nM

C[C@H](O)CN1CCN(CC[S+]([O-])C(c2ccc(F)cc2)c2ccc(F)cc2)CC1 (some centres undefined)
Ki [1]: 536 nM
Ki [2]: 200000 nM
Ki [3]: 284 nM
Stability [5]: Stable

CC(O)CN1CCN(CC[S+]([O-])C(c2ccc(F)cc2)c2ccc(F)cc2)CC1 (centres undefined)
half-life at 10 µM [13]: 126 min
Activity [14]: Non-Toxic
half-life at 10 µM [15]: 126 min

C[C@H](O)CN1[C@H](C)CN(CCSC(c2ccc(F)cc2)c2ccc(F)cc2)C[C@@H]1C
Ki [1]: 28.5 nM
Ki [2]: 15600 nM
Ki [3]: 5.95 nM
remaining at 1 h, 10 µM [11]: 10%
Activity [16]: Non-Toxic
half-life at 10 µM [17]: > 40 min
remaining at 1 h, 10 µM [18]: > 30%

O[C@H](Cc1ccccc1)CN1CCN(CCSC(c2ccc(F)cc2)c2ccc(F)cc2)CC1
Ki [1]: 3.93 nM
Ki [2]: 813 nM
Ki [3]: 23.6 nM
Ratio Ki [4]: 207
Stability [5]: Unstable

COc1ccc(CC(O)CN2CCN(CCSC(c3ccc(F)cc3)c3ccc(F)cc3)CC2)cc1 (centres undefined)
Ki [1]: 1.91 nM
Ki [2]: 1420 nM
Ki [3]: 9.65 nM
Ratio Ki [4]: 743

CC(O)CN1[C@H](C)CN(CCSC(c2ccc(F)cc2)c2ccc(F)cc2)C[C@@H]1C (mixture of isomers)
Ki [1]: 23.1 nM
Ki [3]: 5.62 nM
IC50 [6]: 635 nM
Ki [8]: 58.3 nM
remaining at 1 h, 10 µM [11]: < 10%
Activity [19]: Non-Toxic
half-life at 10 µM [15]: 20 min
t1/2 ([17]; microsomes, 1 h, 10 µM): > 40 min
remaining at 1 h, 10 µM [18]: > 30%
Drug metabolism [20]: Metabolite_Detected
Ki [12]: 100 nM

OC(CN1CCC2(CCN(CCSC(c3ccc(F)cc3)c3ccc(F)cc3)CC2)C1)c1ccccc1 (centres undefined)
Ki [1]: 127 nM
Ki [3]: 45.5 nM
Ratio Ki [4]: 1
Selectivity ratio [7]: 13
Ki [8]: 104 nM
Ki [9]: 239 nM
Ratio Ki [10]: 2.3
remaining at 1 h, 10 µM [11]: 30 to 44%
Ki [12]: 268 nM

O=C(CCc1ccccc1)N1CCN(CCSC(c2ccc(F)cc2)c2ccc(F)cc2)CC1
Ki [1]: 2830 nM
Ki [2]: 2540 nM
Ki [3]: 294 nM
Ratio Ki [4]: 0.9

OC(Cc1ccc(F)cc1)CN1CCN(CCSC(c2ccc(F)cc2)c2ccc(F)cc2)CC1 (centres undefined)
Ki [1]: 1.72 nM
Ki [2]: 1370 nM
Ki [3]: 29.4 nM
Ratio Ki [4]: 796
Stability [5]: Unstable

Fc1ccc(C(SCCCN2CCN(CCCc3ccccc3)CC2)c2ccc(F)cc2)cc1
Ki [1]: 8.68 nM
Ki [2]: 1060 nM
Ki [3]: 29.2 nM
Ratio Ki [4]: 122

CC(=O)CN1CCN(CCSC(c2ccc(F)cc2)c2ccc(F)cc2)CC1
Ki [1]: 182 nM
Ki [2]: 17400 nM
Ki [3]: 1.08 nM
Ratio Ki [4]: 96

[O-][S+](CCN1CCN(CC(O)Cc2ccc(C(F)(F)F)cc2)CC1)C(c1ccc(F)cc1)c1ccc(F)cc1 (centres undefined)
Ki [1]: 11.7 nM
Ki [2]: 11600 nM
Ki [3]: 147 nM
Ratio Ki [4]: 991
Stability [5]: Unstable

CC(O)CN1CCN(CCSC(c2ccc(F)cc2)c2ccc(F)cc2)CC1 (centres undefined)
half-life at 10 µM [13]: 14 min

COc1ccc(CC(O)CN2CCN(CC[S+]([O-])C(c3ccc(F)cc3)c3ccc(F)cc3)CC2)cc1 (centres undefined)
Ki [1]: 3.01 nM
Ki [2]: 14600 nM
Ki [3]: 31.8 nM
Ratio Ki [4]: 4850
Stability [5]: Unstable

C[C@@H]1CN(CCSC(c2ccc(F)cc2)c2ccc(F)cc2)C[C@H](C)N1C[C@@H](C)O
Ki [1]: 39.4 nM
Ki [2]: 19800 nM
Ki [3]: 2.19 nM
remaining at 1 h, 10 µM [11]: 30%
Activity [16]: Non-Toxic
half-life at 10 µM [17]: > 40 min
remaining at 1 h, 10 µM [18]: > 30%

O[C@@H](Cc1ccccc1)CN1CCN(CCSC(c2ccc(F)cc2)c2ccc(F)cc2)CC1
Ki [1]: 1.53 nM
Ki [2]: 1390 nM
Ki [3]: 7.72 nM
Ratio Ki [4]: 908
Stability [5]: Unstable

[O-][S+](CCN1CCN(CC(O)Cc2ccc(F)cc2)CC1)C(c1ccc(F)cc1)c1ccc(F)cc1 (centres undefined)
Ki [1]: 1.29 nM
Ki [2]: 12300 nM
Ki [3]: 73.7 nM
Ratio Ki [4]: 9540
Stability [5]: Unstable

COC(=O)[C@H]1[C@@H](OC(=O)c2ccccc2)C[C@@H]2CC[C@H]1N2C [COCAINE]
Activity [21]: Toxic
